Measurements gathered from unrelated publications.
Target: Dual specificity mitogen-activated protein kinase kinase 4 (MAP2K4, Homo sapiens, UniProt P45985)
Residues used in one study (P45985 1-399): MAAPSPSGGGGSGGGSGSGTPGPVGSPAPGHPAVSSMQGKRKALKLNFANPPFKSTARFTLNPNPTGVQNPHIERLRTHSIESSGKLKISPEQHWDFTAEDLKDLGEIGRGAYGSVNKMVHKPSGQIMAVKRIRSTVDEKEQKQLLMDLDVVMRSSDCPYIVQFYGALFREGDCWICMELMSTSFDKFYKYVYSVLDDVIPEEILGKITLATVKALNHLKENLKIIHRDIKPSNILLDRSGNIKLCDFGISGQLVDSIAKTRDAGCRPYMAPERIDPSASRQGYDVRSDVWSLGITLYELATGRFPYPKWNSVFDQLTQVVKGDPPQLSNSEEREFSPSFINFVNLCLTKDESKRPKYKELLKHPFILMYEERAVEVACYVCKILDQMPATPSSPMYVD

| SMILES | test | setting | remaining binding |
| --- | --- | --- | --- |
| N[C@H]1CCN(c2nccc(-c3cnn4ncccc34)n2)C1 | binding | 1 µM | 86% |
| CO[C@H]1CC[C@H](CNc2ccc(S(=O)(=O)NC(=O)c3ccc(N4CCN(CC5=C(c6ccc(Cl)cc6)CC(C)(C)CC5)CC4)cc3Oc3cnc4[nH]ccc4c3)cc2[N+](=O)[O-])CC1 | cell-free assay, competition with immobilised ligand | 1 µM | 98% |
| Cc1cnn2ncc(-c3ccnc(N(C)C)n3)c2c1 | binding | 1 µM | 100% |
| Nc1c(C(=O)NCc2ccc(C(=O)NCCCC3CCCCC3)cc2)cnn1-c1ccccc1 | cell-free assay, competition with immobilised ligand | 0.1 µM | 100% |
| COc1ncc2cc3ccccc3nc2c1C#N | cell-free assay, competition with immobilised ligand | 5 µM | 100% |
| CS(=O)(=O)NCC[C@H](NC(=O)c1cncc2c1cnn2-c1ccc(F)cc1)c1ccnc(S(C)(=O)=O)c1 | cell-free assay, competition with immobilised ligand | 1 µM | 100% |
| C[C@@H](c1ccc(-n2cnc3c(N)ncnc32)cc1)N1CCc2nn(C)c(Cc3ccccc3)c2C1=O | binding, competition with immobilised ligand | 0.1 µM | 57% |
| CCN1CCN(Cc2ccc(C(=O)Nc3ccc(C)c(Oc4ccc5c(c4)CC(=O)N5)c3)cc2C(F)(F)F)CC1 | binding, competition with immobilised ligand | 1 µM | 100% |
| C=CC(=O)N1CCC(C(=O)NCC(=O)N2CCN(c3nc(-c4cnc(N)nc4C(F)F)nc(N4CCOCC4)n3)CC2)CC1 | binding, competition with immobilised ligand | 1 µM | 100% |
| CCC(=O)N[C@@H]1CC[C@H](C(=O)N(C)c2ccc(-c3nc4ccccc4o3)cc2)C1 | cell-free assay, competition with immobilised ligand | 1 µM | 100% |
| O=C(NCC1CCOCC1)c1n[nH]cc1NC(=O)c1c(F)cccc1F | binding, competition with immobilised ligand | 1 µM | 68% |
| O=C(c1ccc(Nc2ncc(Cl)c(-c3cc4ccccc4s3)n2)cc1)N1CCC(N2CCCC2)CC1 | binding, competition with immobilised ligand | 1 µM | 69% |
| F[C@@H]1CCN(c2nccc(-c3cnn4ncccc34)n2)C1 | binding | 1 µM | 100% |
| COc1cc(-c2cn(C3CCc4ccccc4N(CC(F)(F)F)C3=O)nn2)ccc1-n1ccc(C)n1 (centres unmarked) | cell-free assay, competition with immobilised ligand | 1 µM | 100% |
| c1cnn2ncc(-c3ccnc(N4CCC45COC5)n3)c2c1 | binding | 1 µM | 62% |
| Cn1cc(Cl)c2c(Oc3c(F)cc(Nc4cc(Cl)nc(N)n4)cc3F)ccnc21 | cell-free assay, competition with immobilised ligand | 0.1 µM | 80% |
| CN(C)c1nccc(-c2cnn3ncccc23)n1 | binding | 1 µM | 81% |
| O=C(NCCCN1CCOCC1)c1ccc(Nc2ncc(Cl)c(-c3ccc(Cl)s3)n2)cc1 | binding, competition with immobilised ligand | 1 µM | 56% |
| C[C@@H]1CCN(c2nccc(-c3cnn4ncccc34)n2)C1 | binding | 1 µM | 69% |
| CNC(=O)[C@@H]1CC[C@@H](n2c(-c3ccc4cnccc4c3)nc3ccc(C(=O)NCc4cccc(C(N)=O)c4)cc32)C1 | binding, competition with immobilised ligand | 1 µM | 100% |
